Each compound was assayed on RAW264.7 (assay: Antiinflammatory activity in mouse RAW264.7 cells assessed as inhibition of LPS-induced NO production).
Format: functional, cell-based
Summary of the method: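 RAW 264.7 cells seeded at 2 × 10^5 cells/mL, stimulated with 1 µg/mL LPS with or without test compound, 37 °C for 24 h. Nitrite in cell-free supernatant measured by Griess reagent (sulfanilamide in phosphoric acid plus N-(1-naphthyl)ethylenediamine), absorbance at 550 nm against sodium nitrite standard curve. IC50 for 50% NO inhibition; triplicate, mean ± SD. Viability checked by CCK assay.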

Question: For `COc1cc2ccc3cc(O)ccc3c2c(OC)c1O`, which IC50 is on record?
Answer: 35.7 µM

Question: How did the IC50 turn out when `COc1c(O)cc2ccc3c(OC)ccc(O)c3c2c1OC` was run?
Answer: 20.4 µM

Question: For `COc1cc(O)cc(CCc2ccc(OC)c(OC)c2)c1`, which IC50 is on record?
Answer: > 50 µM

Question: Which IC50 does the source give for `COc1cc2c(c(O)c1OC)-c1ccc(O)cc1CC2` [EPHEMERANTHOL A] here?
Answer: 12 µM

Question: How did the IC50 turn out when `COc1c(O)c(O)cc2c1-c1c(O)cccc1CC2` [EPHENERANTHOL C] was run?
Answer: 17.6 µM

Question: With `COc1c(O)cc2c(c1OC)-c1ccc(O)cc1CC2` [ERIANTHRIDIN] as the compound, how does the IC50 read?
Answer: 19.5 µM

Question: For `COc1c(O)c(O)cc2ccc3cccc(O)c3c12` [FIMBRIOL B], which IC50 is on record?
Answer: 28.9 µM

Question: Which IC50 does the source give for `COc1cc2c(c(OC)c1O)-c1ccc(O)cc1CC2` [FLAVANTHRIDIN] here?
Answer: 34.1 µM

Question: Which IC50 does the source give for `COc1cc(O)cc(CCc2ccc(O)c(OC)c2)c1` [GIGANTOL] here?
Answer: > 50 µM

Question: With `COc1cc(O)cc2c1-c1c(O)cccc1CC2` [HIRCINOL] as the compound, how does the IC50 read?
Answer: 26.4 µM

Question: With `COc1cc(O)c2c(c1)CCc1cc(O)ccc1-2` [LUSIANTHRIDIN] as the compound, how does the IC50 read?
Answer: 9.6 µM

Question: Which IC50 does the source give for `COc1cc(CCc2cc(OC)c(O)c(OC)c2)ccc1O` [MOSCATILIN] here?
Answer: 27.6 µM

Question: `N=C(N)NN` [PIMAGEDINE] was tested. Which IC50 did it give?
Answer: 17.5 µM
